Test results published in paper PMC4469080 (Bioorganic & medicinal chemistry letters, 2015).
Like-named read-outs stand apart in the source and are kept apart here.

Legend:
mouse SR-BI [1] = target: T1, mouse SR-BI (Mus musculus, UniProt Q61009); experiment: DiI-HDL uptake assay; assay type: cell-based; conditions: for activity in DiI uptake assay (in words): inhibition of SR-BI-mediated lipid uptake
T1 sequence (Q61009 1-509): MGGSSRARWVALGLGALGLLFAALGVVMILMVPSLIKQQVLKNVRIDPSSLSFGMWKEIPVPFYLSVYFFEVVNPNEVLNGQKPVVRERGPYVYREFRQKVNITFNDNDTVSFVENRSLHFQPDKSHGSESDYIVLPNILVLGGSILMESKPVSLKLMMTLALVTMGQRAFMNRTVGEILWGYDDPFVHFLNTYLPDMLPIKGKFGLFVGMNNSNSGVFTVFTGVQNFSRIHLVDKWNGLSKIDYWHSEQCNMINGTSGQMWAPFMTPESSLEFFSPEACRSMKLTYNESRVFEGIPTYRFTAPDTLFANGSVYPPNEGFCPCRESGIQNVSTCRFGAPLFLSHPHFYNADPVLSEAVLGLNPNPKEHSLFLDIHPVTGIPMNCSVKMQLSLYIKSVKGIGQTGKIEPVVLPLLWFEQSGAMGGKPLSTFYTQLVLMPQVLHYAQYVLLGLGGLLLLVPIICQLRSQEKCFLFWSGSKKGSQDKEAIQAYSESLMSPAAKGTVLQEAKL
How it was run: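 CHO cells (ldlA line) overexpressing mouse SR-BI take up the fluorescent lipid DiI from DiI-labeled HDL particles. In the high-throughput screen, compounds were tested at 12.5 μM against 1 μM BLT-1 as the positive control. Plates with Z′ < 0.3 were excluded, and a counterscreen removed compounds that quenched DiI-HDL fluorescence in a dose-dependent manner. IC50 values came from retests of compounds as purified dry powders.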

Solubility in PBS = assay type: physicochemical; conditions: in PBS (with 1% DMSO)
mouse SR-BI [2] = target: T1, mouse SR-BI; conditions: read-out: IC50 in the primary assay; previous probes; cited from earlier work

| Structure (SMILES) | activity in DiI uptake assay (in words) (mouse SR-BI [1]) | also measured |
| --- | --- | --- |
| C[C@@H]1CN([C@H](C)CO)C(=O)c2cc(NC(=O)Cc3cn(C)c4ccccc34)ccc2O[C@H]1CN(C)S(=O)(=O)c1ccc(Cl)cc1 [Compound 1a] | – | IC50 (mouse SR-BI [1]): 460 nM |
| C[C@@H]1CN([C@H](C)CO)C(=O)c2cc(NC(=O)Cc3cn(C)c4ccccc34)ccc2O[C@H]1CN(C)S(C)(=O)=O [Compound 1g] | weak potency | solubility (Solubility in PBS): good solubility |
| CC(C)NC(=O)Nc1cccc2c1O[C@@H](CN(C)S(=O)(=O)c1ccc(Cl)cc1)[C@H](C)CN([C@H](C)CO)C2=O [Compound 3] | inactive | – |
| CC(C)NC(=O)Nc1ccc2c(c1)C(=O)N([C@H](C)CO)C[C@@H](C)[C@H](CN(C)S(=O)(=O)c1ccc(Cl)cc1)O2 [Compound 4] | abrogated the activity | – |
| C[C@@H]1CN([C@H](C)CO)C(=O)c2cc(NC(=O)C3CCCCC3)ccc2O[C@H]1CN(C)C(=O)c1ccc(Cl)cc1 [Compound 5] | inactive | – |
| C[C@@H]1CN([C@H](C)CO)C(=O)c2cc(NC(=O)C3CCCCC3)ccc2O[C@H]1CN(C)S(=O)(=O)c1cccc(Cl)c1 [Compound 6] | – | IC50 (mouse SR-BI [1]; DiI uptake assay, average of at least two measurements (Table 4, various analogs)): 800 nM |
| C[C@@H]1CN([C@H](C)CN)C(=O)c2cc(NC(=O)Cc3cn(C)c4ccccc34)ccc2O[C@H]1CN(C)S(=O)(=O)c1ccc(Cl)cc1 [Compound 9] | inactive | – |
| C[C@@H]1CN([C@H](C)CN(C)C)C(=O)c2cc(NC(=O)Cc3cn(C)c4ccccc34)ccc2O[C@H]1CN(C)S(=O)(=O)c1ccc(Cl)cc1 [Compound 10] | inactive | – |
| COC[C@@H](C)N1C[C@@H](C)[C@H](CN(C)S(=O)(=O)c2ccc(Cl)cc2)Oc2ccc(NC(=O)NC(C)C)cc2C1=O [Compound 11] | only weakly active | – |
| CC(C)NC(=O)Nc1ccc2c(c1)C(=O)N(C(C)C)C[C@@H](C)[C@H](CN(C)S(=O)(=O)c1ccc(Cl)cc1)O2 [Compound 12] | weak activity | – |
| COCC(=O)n1ccc2cc(-c3csc(NC(=O)c4cc(OC)cc(OC)c4)n3)ccc21 [ML278] | – | IC50 (mouse SR-BI [2]): 6 nM |
